The record followed here is ChEMBL document CHEMBL3774319, “Novel indole sulfides as potent HIV-1 NNRTIs” (Bioorg Med Chem Lett, 2016).

pIC50: −log10 of the molar value.

Series [1] deals with Human immunodeficiency virus 1. Description: Antiretroviral activity against HIV-1 infected in HEK293T cells assessed as inhibition of viral replication by single-cycle assay. It counts as functional, organism-based. The following applies: Human immunodeficiency virus 1, HEK-293T. In outline:
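In vitro single-cycle, non-replicative phenotypic anti-HIV-1 assay; IC50 values derived from it.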

A short description of series [2]: Cytotoxicity against HEK293T cells by MTT assay. It counts as cell-based, HEK-293T. The following applies: human. In short, it runs like this: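 HEK293T cells read out with a tetrazolium-based colorimetric assay to give toxicity values.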
Series [3] is described as follows: Stability in ethanol solution containing sulfuric acid assessed as compound degradation at 0.10 mmol measured within 2 hrs by HPLC method. It counts as physicochemical.

As for `CCOC(=O)c1[nH]c2ccc(Cl)cc2c1N(CC)c1ccccc1`, the pIC50 in series [1] was 5.92. For the same molecule, the CC50 in series [2] is 22.8 µM.

As for `CCOC(=O)c1[nH]c2ccc(Cl)cc2c1C(SC)c1ccccc1` (racemic), in series [1], the pIC50 is 7.41. The molecule also came in with a half-maximal cytotoxic concentration (CC50) in series [2] of 26.1 µM.

On to `CCOC(=O)c1[nH]c2ccc(Cl)cc2c1C(SC)c1cccc(Cl)c1` (racemic), for which, in series [1], the pIC50 is 7.38. In addition, the CC50 in series [2] turned out to be 28.6 µM.

Consider `CCOC(=O)c1[nH]c2ccc(Cl)cc2c1C(OC)c1cccc(Br)c1` (racemic), for which the pIC50 in series [1] is 7.70. The same molecule yielded a CC50 in series [2] of 26.4 µM.

As for `CCOC(=O)c1[nH]c2ccc(Cl)cc2c1C(SC)c1cccc(C)c1` (racemic), the Stability entry in series [3] is listed as “Stable”. The pIC50 in series [1] is 7.42. Besides, the CC50 in series [2] amounted to 29.6 µM.

As for `CCOC(=O)c1[nH]c2ccc(Cl)cc2c1C(OC)c1cccc(C)c1` (racemic), the Stability entry in series [3] was “Unstable”. Also, the pIC50 in series [1] was 7.70. Moreover, in series [2], the CC50 was 27.4 µM.

Regarding `CCOC(=O)c1[nH]c2ccc(Cl)cc2c1C(SC)c1cc(C)cc(C)c1` (racemic), the negative logarithm of the IC50 (pIC50) in series [1] is 7.22. Also, in series [2], it took 32 µM to reach half-maximal cytotoxicity (CC50).

With `CCOC(=O)c1[nH]c2ccc(Cl)cc2c1C(OC)c1cccc(Cl)c1` (racemic), the pIC50 in series [1] was 7.48. The same molecule had a cytotoxic concentration (CC50) in series [2] of 26.8 µM.

With `CSC(c1ccccc1)c1c[nH]c2ccc(Cl)cc12` (racemic), the pIC50 in series [1] is 5.00. In addition, half-maximal cytotoxicity in series [2] (CC50) was put at 52.7 µM.
